Experimental data taken from ChEMBL document CHEMBL1151831, “Acylated iridoids with cytotoxicity from Valeriana jatamansi” (J Nat Prod, 2009).

How the values were obtained:
Format in all cases: functional, cell-based
A549 = assay: Cytotoxicity against human A549 cells after 24 hrs by MTT assay; conditions: A549, 24 h
How it was run: (§1)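 Human cancer lines from ATCC, seeded at 3000 cells per well and exposed 24 h later to a range of concentrations for 24 h. MTT was then added, plates were incubated a further 24 h, and viability was read as absorbance at 570 nm. IC50 values were calculated from the readings.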

HCT-8 = assay: Cytotoxicity against human HCT8 cells after 24 hrs by MTT assay; conditions: HCT-8, 24 h; how it was run: as §1
Bel-7402 = assay: Cytotoxicity against human Bel7402 cells after 24 hrs by MTT assay; conditions: Bel-7402, 24 h; how it was run: as §1
[1] = Cytotoxicity against human PC3M cells after 24 hrs by MTT assay; conditions: PC-3M; how it was run: as §1

| Structure (SMILES) | IC50 (A549) [µM] | IC50 (HCT-8) [µM] | IC50 (Bel-7402) [µM] | IC50 [1] [µM] |
| --- | --- | --- | --- | --- |
| CC(=O)OCC1=CO[C@@H](OC(=O)CC(C)C)[C@H]2C1=C[C@H](OC(=O)CC(C)C)[C@]21CO1 [VALTRATE] | 3.7 | 1.8 | 6.1 | 1.6 |
| CC(=O)O[C@H]1C[C@]2(O)C(COC(=O)C(OC(=O)CC(C)C)C(C)C)=CO[C@@H](OC(=O)CC(C)C)[C@@H]2[C@@]1(O)COC(=O)CC(C)(C)OC(C)=O (stereo partly specified) [JATAMANVALTRATE A] | > 10 | > 10 | > 10 | 5.3 |
| COC[C@@]1(O)[C@@H](OC(C)=O)C[C@]2(O)C(COC(=O)C(OC(=O)CC(C)C)C(C)C)=CO[C@@H](OC(=O)CC(C)C)[C@H]12 (stereo partly specified) [JATAMANVALTRATE E] | > 10 | 9.7 | 8.5 | > 10 |
| CC(C)CC(=O)OC(C(=O)OCC1=CO[C@@H](OC(=O)CC(C)C)[C@@H]2[C@@]3(CO3)[C@@H](O)C[C@]12O)C(C)C (stereo partly specified) [JATAMANVALTRATE L] | > 10 | > 10 | 7.6 | 3.4 |
| CC(=O)OCC1=CO[C@@H](OC(=O)CC(C)C)[C@H]2C1=C[C@H](OC(=O)CC(C)(C)OC(C)=O)[C@]21CO1 [ACEVALTRATE] | 2.9 | 1 | 1.7 | 1.4 |
| CC(=O)O[C@H]1C[C@]2(O)C(COC(=O)C(OC(=O)CC(C)C)C(C)C)=CO[C@@H](OC(=O)CC(C)C)[C@@H]2[C@@]1(O)COC(=O)CC(C)C (stereo partly specified) [JATAMANVALTRATE B] | > 10 | 6.2 | > 10 | 3.9 |
| CC(=O)O[C@H]1C(=O)[C@@]2(C)[C@H]([C@H](OC(=O)c3ccccc3)[C@]3(O)C[C@H](OC(=O)[C@H](O)[C@@H](NC(=O)c4ccccc4)c4ccccc4)C(C)=C1C3(C)C)[C@]1(OC(C)=O)CO[C@@H]1C[C@@H]2O [PACLITAXEL] | 0.0052 |  | 0.095 | 0.027 |
| CC(=O)O[C@H]1C=C2C(COC(=O)CC(C)C)=CO[C@@H](OC(=O)CC(C)C)[C@@H]2[C@@]1(O)COC(=O)c1ccccc1O [JATAMANVALTRATE I] | > 10 | 9.7 | > 10 | 3.9 |
| CC(=O)O[C@H]1C[C@]2(O)C(COC(=O)C(OC(=O)CC(C)C)C(C)C)=CO[C@@H](OC(=O)CC(C)C)[C@@H]2[C@@]1(O)COC(=O)c1ccccc1O (stereo partly specified) [JATAMANVALTRATE D] | > 10 | 4.5 | 9.7 | 3.8 |
| CC(=O)O[C@H]1C[C@@H]2C(COC(=O)CC(C)C)=CO[C@@H](OC(=O)CC(C)C)[C@@H]2[C@@]12CO2 [DIDROVALTRATE] | > 10 | 6.6 | 7.5 | 3.8 |
| CC(=O)OCC1=CO[C@@H](OC(=O)CC(C)C)[C@H]2C1=C[C@H](OC(=O)CC(C)C)[C@]2(O)COC(C)=O | 8.6 | > 10 | > 10 | > 10 |
| CC(=O)OCC1=CO[C@@H](OC(=O)CC(C)C)[C@H]2C1=C[C@H](O)[C@]2(O)COC(=O)CC(C)C [JATAMANVALTRATE J] | > 10 | > 10 | > 10 | 5.8 |
| CC(=O)OC[C@@]1(O)[C@@H](OC(C)=O)C[C@]2(O)C(COC(=O)C(OC(=O)CC(C)C)C(C)C)=CO[C@@H](OC(=O)CC(C)C)[C@H]12 (stereo partly specified) [JATAMANVALTRATE C] | > 10 | > 10 | > 10 | > 10 |
| CCOCC1=CO[C@@H](OC(=O)CC(C)C)[C@@H]2[C@@]3(CO3)[C@@H](OC(C)=O)C[C@]12O [JATAMANVALTRATE M] | > 10 | > 10 | > 10 | 6.3 |
| CC(=O)OCC1=CO[C@@H](OC(=O)CC(C)C)[C@H]2C1=C[C@H](OC(=O)CC(C)C)[C@]2(O)CO [JATAMANVALTRATE K] | > 10 | > 10 | 7.1 | 5 |
| CC(=O)O[C@H]1C[C@]2(O)C(COC(=O)C(OC(=O)CC(C)C)C(C)C)=CO[C@@H](OC(=O)CC(C)C)[C@@H]2[C@@]12CO2 (stereo partly specified) | 7.4 | 2.5 | 4 | 1.9 |
| CC(=O)O[C@H]1C[C@@H]2C(COC(=O)CC(C)C)=CO[C@@H](OC(=O)CC(C)C)[C@@H]2[C@@]1(O)COC(=O)CC(C)(C)OC(C)=O [JATAMANVALTRATE F] | > 10 | > 10 | 8.8 | 4.3 |
| CC(=O)O[C@H]1C[C@]2(O)C(COC(=O)C(OC(=O)CC(C)C)C(C)C)=CO[C@@H](OC(=O)CC(C)C)[C@@H]2[C@@]1(O)COC(=O)C(OC(=O)CC(C)C)C(C)C (stereo partly specified) [VALERIOTETRATE A] | > 10 | 8.2 | 9.9 | 3.1 |
| CC(=O)OC[C@]1(O)[C@H]2[C@H](OC(=O)CC(C)C)OC=C(COC(=O)CC(C)C)[C@H]2C[C@@H]1O [JATAMANVALTRATE G] | > 10 | > 10 | 5.9 | 5.6 |
| CC(=O)O[C@H]1C[C@]2(O)C(COC(=O)CC(C)C)=CO[C@@H](OC(=O)CC(C)C)[C@@H]2[C@@]12CO2 | 7 | 1.5 | 2.3 | 2.2 |
| CC(=O)OC[C@]1(O)[C@H]2[C@H](OC(=O)CC(C)C)OC=C(COC(=O)CC(C)C)[C@H]2C[C@@H]1OC(C)=O [DIDROVALTRATE ACETOXY HYDRIN] | 3 | 2.6 | 4.4 | 1.6 |
| CC(=O)O[C@H]1C[C@@H]2C(COC(=O)CC(C)C)=CO[C@@H](OC(=O)CC(C)C)[C@@H]2[C@@]1(O)CO [JATAMANVALTRATE H] | > 10 | > 10 | > 10 | 5.2 |
| CC(=O)OC[C@]1(O)[C@H]2[C@H](OC(=O)CC(C)C)OC=C(COC(=O)C(OC(=O)CC(C)C)C(C)C)[C@@]2(O)C[C@@H]1O (stereo partly specified) [VALERIOTRIATE B] | > 10 | > 10 | > 10 | 3.9 |
